# Screening results as filed in PubChem.
# Shown are actives, neighbours in structure and some others; about 1.7% of the full set was active somewhere.
# PP1 counter – PP1-alpha phosphatase inhibitors, primary screen, counter-screen for PP5 inhibitor project, biochemical, fluorescence, OMFP substrate, single point; hit rate 0.9% among 320,000; purified PP1alpha; inhibition, % at 6.7 µM; Serine/threonine-protein phosphatase PP1-alpha catalytic subunit (Homo sapiens), P62136;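 active means inhibition above the mean inhibition of all tested compounds plus 3 SD, computed separately for each screening campaign, cut at about 15% in these data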
# T cell HTS – modulators of CD8 T cell-vesicle binding, primary screen, mouse 2C CD8+ T cells, flow cytometry. response (vesicle binding), % at 7 µM. 2C CD8+ T cell-vesicle binding; stronger effect = lower value. AID 2052, 2009. hit rate 0.068% among 330,000;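 active means response, share of CD8 T cells binding vesicles, and their 90th percentile fluorescence all below set limits, cut at about 80% in these data, passing the limit was not always enough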;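 further: values below 100% mean blocked vesicle binding to the CD8+ T cells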
#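 System: murine 2C transgenic CD8+ T lymphocytes; also added: QL9-loaded Drosophila micro-vesicles; times: binding 1.5 h at 37 °C; measured by: flow cytometry, PE anti-B7-1 (FL2) versus Alexa647 anti-CD8 (FL8), PFA-fixed; control set: Peptide-free naked vesicles (low) and QL9 vesicles with 0.7% DMSO vehicle (high)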
# GASC-1 inh – inhibitors of GASC-1 histone demethylase, primary screen, biochemical, fluorescence, DELFIA europium; Lysine-specific demethylase 4C (Homo sapiens), Q9H3R0; GST-JMJD2C(1-420) H3K9me3 demethylation; inhibition, % at 2.35 µM; hit rate 0.069% among 330,000;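 active means more than half of a compound's replicate wells show inhibition beyond 50%, single wells judged on their own value; inconclusive means some, but no more than half, of replicates pass 50% inhibition; inactive means no replicate passes 50% inhibition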;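 further: signal counts dimethyl H3K9 product captured on neutravidin plate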
# Target sequence (Q9H3R0 1-420 limits assumed): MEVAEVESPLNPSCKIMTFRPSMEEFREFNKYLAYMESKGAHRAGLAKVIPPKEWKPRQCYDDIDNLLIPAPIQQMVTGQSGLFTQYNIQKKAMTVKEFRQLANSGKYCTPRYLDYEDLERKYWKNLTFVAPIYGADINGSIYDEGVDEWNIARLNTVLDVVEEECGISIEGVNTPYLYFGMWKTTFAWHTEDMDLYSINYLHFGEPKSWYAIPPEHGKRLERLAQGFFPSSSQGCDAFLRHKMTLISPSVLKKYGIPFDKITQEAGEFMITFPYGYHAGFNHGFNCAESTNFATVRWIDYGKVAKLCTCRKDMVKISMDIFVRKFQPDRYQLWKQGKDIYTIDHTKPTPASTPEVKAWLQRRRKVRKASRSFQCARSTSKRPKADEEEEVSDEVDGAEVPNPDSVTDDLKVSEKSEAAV
# m5-HT2A agonist – mouse Htr2a agonists via beta-arrestin recruitment, primary screen, cell-based, luminescence | 5-hydroxytryptamine receptor 2A (Mus musculus), P35363 | CHO-K1 mHTR2A beta-arrestin complementation; percent of 30 µM serotonin response | activation, % at 7.6 µM | hit rate 0.66% among 360,000;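 active means activation above a run cutoff, the mean activation of all tested compounds plus 3 SD, cut at about 14% in these data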
# PP5 inh – PP5 phosphatase inhibitors, primary screen, biochemical, fluorescence. Serine/threonine-protein phosphatase 5 (Homo sapiens), P53041. purified PP5c, OMFP substrate fluorescence. inhibition, % at 6.7 µM. hit rate 0.18% among 320,000;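 active means inhibition above the campaign's mean inhibition across all tested compounds plus 3 SD, cut at about 9.5% in these data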
# Numbers stand for hits; - = inactive; ? = inconclusive; . = no result given.
SMILES,PP1 counter,T cell HTS,GASC-1 inh,m5-HT2A agonist,PP5 inh
O=C(c1ccccc1)c1nn(-c2ccccc2)c2nnc(Cc3ccccc3)c(=O)n12,-,-,-,-,-
COc1ccc2cc(S(=O)(=O)N3CCCC(C)C3)ccc2c1 (configuration not stated),-,-,-,-,-
CN(Cc1nc(Cc2ccccc2F)no1)[C@@H]1CS(=O)(=O)C[C@H]1O,-,-,-,-,-
CCOC(=O)C1(C)NC(c2cccs2)C2C(=O)N(c3ccc(OC)cc3)C(=O)C21 (configuration not stated),-,-,55,-,-
CC(=O)OC[C@]12CC[C@H]3[C@@](C)(CC[C@H]4C(C)(C)CCC[C@]34C)[C@@H]1C[C@@H](C1=CC(=O)O[C@@H]1OC(C)=O)O2,.,0.0,-,.,.
O=C(Nc1ccc(Cl)cc1)[C@@H]1[C@@H]2C(=O)N(c3ccc4ccccc4c3)C(=O)[C@@H]2[C@H]2C=CC=NN21,15,-,-,-,-
CCCC(=O)NC(c1ccco1)c1cc([N+](=O)[O-])c2cccnc2c1O (configuration not stated),-,-,-,-,-
CCC(C)Sc1nc(O)cc(=O)[nH]1 (configuration not stated),-,-,-,-,-
O=C(NCc1ccccc1)C(c1ccccc1)N(C(=O)c1csnn1)C1CC1 (configuration not stated),-,-,-,-,-
Cc1cccc2cc(CN(Cc3ccco3)C(c3nnnn3CCc3ccccc3)C(C)C)c(=O)[nH]c12 (configuration not stated),16,-,-,-,-
Cc1cc2c(cc1S(=O)(=O)NCCc1ccccc1)NC(=O)CO2,-,20,-,-,-
CN(C)c1ncc(C2=C(Cl)C(=O)C(N3CCCC3)=C(Cl)C2=O)s1,17,-,.,-,-
CCOC(=O)C1=C(CSc2nc3c(cc2C#N)CN(C)CC3)OC(N)=C(C#N)C1c1ccc(F)cc1 (configuration not stated),16,-,-,-,-
CC(C(=O)OCC(=O)c1ccc(Br)cc1)N1C(=O)C2C3CCC(C3)C2C1=O (configuration not stated),-,-,-,-,-
COc1ccc2c(c1)c(CC(=O)Nc1nnc(C3CC3)s1)c(C)n2C(=O)c1ccc(Cl)cc1,15,-,-,-,-
Cn1c(=O)cc(SCC(=O)NCc2ccco2)c2ccccc21,-,-,-,-,-
C=CCn1c(SCC(=O)Nc2nccs2)nnc1-c1cc2cccc(OC)c2o1,17,-,-,-,-
Cc1ccccc1-n1c(SCC(=O)N/N=C/C=C/c2ccccc2[N+](=O)[O-])nc2ccccc2c1=O,17,-,-,-,-
CCC(=O)Nc1cc(C(=O)O)ccc1Sc1ccccc1,17,-,-,-,-
CCOc1ccc(C(=O)COC(=O)CN2C(=O)NC3(CCCCC3C)C2=O)cc1 (configuration not stated),-,-,-,-,-
CCc1cc(C(=O)Nc2nc(-c3ccccn3)cs2)sc1C,16,-,-,-,-
COC/C=C/C1=CC2=CC(=O)C(C)(OC(=O)c3cnc4ccccc4n3)C(=O)C2=CN1CCc1c[nH]c2ccccc12 (configuration not stated),17,-,-,.,-
COc1ccc2[nH]c3c(c2c1)CCN1C(=O)C(CC(=O)NCCc2ccccn2)C[C@H](C(=O)N(C(C)C)C(C)C)[C@@]31C (some centres not stated),.,.,.,-,.
COc1ccc(-c2cc(=O)oc3c(C)c(OCC(=O)N[C@@H](Cc4ccc(O)cc4)C(=O)O)ccc23)cc1,-,-,?,-,-
O=C(Nn1cnnc1)c1ccc(Cl)cc1,-,-,-,-,9.6
SMILES,PP1 counter,T cell HTS,GASC-1 inh,m5-HT2A agonist,PP5 inh
COc1ccc(-c2nc(CS(=O)CC(=O)NCCC3=CCCCC3)c(C)o2)cc1 (configuration not stated),-,-,-,40,-
Cc1ccccc1CC1(C)C(=O)Nc2ccc(S(=O)(=O)NC3CCCCC3)cc21 (configuration not stated),.,.,.,-,.
C#CCOCCOCCOCCNc1nc(N2CCN(C(=O)C(Cc3cc4ccccc4[nH]3)n3cc(C(N)C(C)CC)nn3)CC2)nc(N2CCN(C(=O)C(Cc3cc4ccccc4[nH]3)n3cc(C(N)C(C)CC)nn3)CC2)n1 (configuration not stated),27,.,-,.,-
CCN(Cc1ccccc1)S(=O)(=O)c1ccc(C(=O)N(CCCN(C)C)c2nc3cc(C)cc(C)c3s2)cc1,16,-,-,-,-
N/C(=N\OC(=O)c1ccncc1)c1cccc([N+](=O)[O-])c1,-,-,-,-,-
Cc1ccc(NC2CCCN(C(=O)CCC3=NNC(=O)CC3)C2)cc1C (configuration not stated),-,-,-,-,-
O=C(CSc1ncccn1)NC(=O)Cc1ccccc1,-,-,-,-,-
O=c1[nH]cc(N=Cc2cc(Cl)cc(Cl)c2O)c(=O)[nH]1,-,-,66,-,-
CCN(CC)c1ccc(S(=O)(=O)Nc2cc(Cl)ccc2Cl)cc1NC(=S)NC(=O)C1CCCC1,15,-,-,-,-
N#Cc1c(-c2cccs2)cc(-c2ccccn2)nc1N,16,-,-,-,-
Cc1c(OCC(=O)NC(Cc2ccc(Cl)cc2)C(=O)O)ccc2c(-c3ccccc3)cc(=O)oc12 (configuration not stated),17,-,-,-,-
CCOc1ccc(C2CC(c3ccccc3C)n3nc(N)nc3N2)cc1 (configuration not stated),-,53,-,-,-
CC(=NC1CCCC1)c1c(C)[nH]n(-c2nc3ccccc3s2)c1=O,-,-,-,-,-
COc1ccccc1NC(=O)COC(=O)c1[nH]c(=O)[nH]c(=O)c1N,.,-,53,-,.
Cc1ccccc1C(=O)NNC(=O)c1cccn1C,-,-,-,-,-
Cc1nc(-c2ccccn2)nc(SCC(=O)c2ccccc2)c1Cl,15,-,-,-,-
COc1cc(/C=C2/SC(=S)N(Cc3ccccc3)C2=O)cc(Cl)c1O,-,-,-,-,-
COc1cc(OC)c(C(=O)NNC(=S)NC2CCCCC2)cc1OC,-,-,-,-,-
CCN(c1ccccc1)S(=O)(=O)c1ccc(C(=O)Nc2ccccn2)cc1,-,-,?,-,-
CCOc1ccc(/C(O)=C2/C(=O)C(=O)N(c3ccccn3)C2c2ccc(C)cc2)c(C)c1 (configuration not stated),17,-,-,-,-
CCOc1ccc(C=NNc2ccc(S(=O)(=O)Nc3ccccc3C(=O)O)cc2[N+](=O)[O-])cc1,.,-,-,-,.
O=C(Nc1nc(-c2ccccn2)cs1)c1cc(Cl)ccc1[N+](=O)[O-],16,-,-,-,-
Cn1c(=O)[nH]c(=O)c2c1nc(N1CCCCCC1)n2CC(N)=O,-,-,-,-,-
CCOC(=O)N1CCN(C(=O)COC(=O)c2ccc(S(=O)(=O)N(CC)CC)cc2)CC1,-,-,-,-,-
COc1ccc(C2c3c(c(C)c(C)oc3=O)Oc3c(C)c(C)oc(=O)c32)cc1,-,-,-,-,-
Cc1cc(C)c(OCCN2CCCC2)c(Cl)c1,-,-,-,-,-
COc1cc(CNc2ncnc3c2ncn3[C@H]2CN(Cc3ccc4c(c3)OCO4)C[C@@H](CO)O2)cc(OC)c1OC,.,.,.,-,.
NC(=O)c1cc(S(=O)(=O)NCc2cccc(Br)c2)cs1,-,-,-,-,-
COc1ccc(CCN(C)C(=O)C2CCN(Cc3ccc(C)cc3)CC2)cc1OC,-,-,-,-,-
